One test deals with Mus musculus. In words: Analgesic activity in albino mouse assessed as reduction in acetic acid-induced writhing response at 100 mg/kg, po administered 1 hr prior to acetic acid challenge relative to control. Also noted: scale not given: the % may be the effect or the level left. In kind it is functional. In outline: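 Six mice per group got compound po at 100 mg/kg, 1 h before ip 0.6% acetic acid (10 mL/kg). Total writhes were counted over an observation window starting 5 min after the acetic acid injection. Aspirin at 100 mg/kg po was the positive control.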
(In general: Writhing tests count abdominal constrictions after an irritant is injected.)

Another test concerns Rattus norvegicus. In words: Antiinflammatory activity in albino rat assessed as inhibition of carrageenan-induced paw edema at 100 mg/kg, po administered 1 hr prior to carrageenen challenge measured after 3 hrs relative to control. In kind it is functional. In outline:
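Four rats per group got 100 mg/kg po, 1 h before subplantar injection of 1% Type IV lambda carrageenan suspension into the right hind paw. Vehicle controls got 0.5% sodium carboxymethyl cellulose (10 mL/kg) and the positive control got ibuprofen 100 mg/kg. Paw volume was read by plethysmograph water displacement immediately and at 3 h. Edema was compared statistically with vehicle controls as percent inhibition.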

Molecules are shown by their SMILES.

For the compound `CC(=O)Oc1ccccc1C(=O)O` [ASPIRIN], the Activity in the test on Mus musculus turned out to be 57.3%.
The inhibition in vivo is the percentage by which the read-out fell short of the control. Consider `CC(C)Cc1ccc(C(C)C(=O)O)cc1` (configuration not stated) [IBUPROFEN], for which the inhibition in vivo at 100 mg/kg with Rattus norvegicus was 70.7%.

(Values after ChEMBL document CHEMBL1154154, “Synthesis and pharmacological evaluation of 1,3,4-oxadiazole bearing bis(heterocycle) derivatives as anti-inflammatory and analgesic agents” (Eur J Med Chem, 2009).)
